# Laboratory results from BindingDB's records for doi:10.1021/acs.jmedchem.8b02026 (Leiden University, 2019).
# Experiments:
# [1] = biological target: T1, Adenosine receptor A3 (Homo sapiens, UniProt P0DMS8); experiment: Displacement of [3H]PSB11 from human A3 adenosine receptor expressed in CHO cell membranes measured after 2 hrs by scintillation spectrometric method
# T1 sequence (P0DMS8 whole entry): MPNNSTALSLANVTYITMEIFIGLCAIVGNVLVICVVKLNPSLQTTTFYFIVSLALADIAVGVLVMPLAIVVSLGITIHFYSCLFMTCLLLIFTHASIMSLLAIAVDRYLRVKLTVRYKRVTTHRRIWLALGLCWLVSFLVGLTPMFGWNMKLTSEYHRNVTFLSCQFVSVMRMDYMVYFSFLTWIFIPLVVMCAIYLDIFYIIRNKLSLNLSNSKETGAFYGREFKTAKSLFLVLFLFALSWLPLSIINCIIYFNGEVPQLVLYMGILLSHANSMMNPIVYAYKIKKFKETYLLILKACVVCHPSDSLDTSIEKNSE
# [2] = biological target: T2, Adenosine receptor A3 (Homo sapiens, UniProt P0DMS8, Y265F); experiment: Displacement of [3H]PSB11 from human A3 adenosine receptor Y265F (7.36) mutant transiently expressed in CHOK1 cell membranes measured after 2 hrs by scintillation spectrometric method
# T2 sequence (P0DMS8 whole entry): T1 sequence (P0DMS8 whole entry)
# Method in brief: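 Membranes (15 µg) in 50 mM Tris-HCl, 5 mM MgCl2, 0.01% CHAPS, 1 mM EDTA, pH 7.4. Six competitor concentrations with ~10 nM [3H]PSB-11, 2 h at 25 °C. NSB from 100 µM NECA; filtration and scintillation counting; one-site fit. Three experiments, duplicate.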
# [3] = biological target: Adenosine receptor A2a (Homo sapiens, UniProt P29274); experiment: Displacement of [3H]ZM241385 from human A2A adenosine receptor expressed in HEK293 cell membranes measured after 2 hrs by scintillation spectrometric method
# Adenosine receptor A2a, sequence (P29274 whole entry): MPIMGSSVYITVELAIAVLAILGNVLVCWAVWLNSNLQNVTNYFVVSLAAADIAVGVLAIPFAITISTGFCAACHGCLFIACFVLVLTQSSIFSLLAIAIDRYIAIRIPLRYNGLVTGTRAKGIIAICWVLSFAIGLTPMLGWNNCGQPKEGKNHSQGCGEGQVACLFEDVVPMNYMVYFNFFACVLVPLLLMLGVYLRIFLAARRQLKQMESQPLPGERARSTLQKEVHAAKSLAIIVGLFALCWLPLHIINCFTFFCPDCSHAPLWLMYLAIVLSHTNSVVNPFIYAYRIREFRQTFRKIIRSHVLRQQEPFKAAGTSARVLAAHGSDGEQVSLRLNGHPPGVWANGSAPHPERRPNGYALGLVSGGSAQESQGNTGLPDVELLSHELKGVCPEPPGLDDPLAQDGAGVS
# [4] = biological target: T3, Adenosine receptor A1 (Homo sapiens, UniProt P30542); experiment: Displacement of [3H]DPCPX from human A1 adenosine receptor expressed in CHO cell membranes measured after 2 hrs by scintillation spectrometric method
# T3 sequence (P30542 whole entry): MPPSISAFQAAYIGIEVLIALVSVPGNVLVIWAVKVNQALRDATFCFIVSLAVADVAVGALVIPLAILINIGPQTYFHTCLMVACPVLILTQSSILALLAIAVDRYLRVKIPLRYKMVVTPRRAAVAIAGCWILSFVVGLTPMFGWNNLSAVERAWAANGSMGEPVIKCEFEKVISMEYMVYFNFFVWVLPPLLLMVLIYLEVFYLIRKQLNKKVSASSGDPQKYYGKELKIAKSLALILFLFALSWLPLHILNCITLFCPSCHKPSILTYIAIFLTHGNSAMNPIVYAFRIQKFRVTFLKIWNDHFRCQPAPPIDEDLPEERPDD
SMILES,Ki [1] [nM],further results
CCCn1c(=O)c2c(nc3cc(OC)ccn32)n(CCCCOC(=O)c2cccc(S(=O)(=O)F)c2)c1=O,79,
CCCn1c(=O)c2c(nc3cc(OC)ccn32)n(CCCNC(=O)c2ccc(S(C)(=O)=O)cc2)c1=O,,IC50 [2]: 794 nM; Ki [3]: 6310 nM; Ki [4]: 15800 nM
CCCn1c(=O)c2c(nc3cc(OC)ccn32)n(CCOC(=O)c2ccc(S(=O)(=O)F)cc2)c1=O,200,
CCCn1c(=O)c2c(nc3cc(OC)ccn32)n(CCCOC(=O)c2ccc(S(=O)(=O)F)cc2)c1=O,20,
CCCn1c(=O)c2c(nc3cc(OC)ccn32)n(CCOC(=O)c2cccc(S(=O)(=O)F)c2)c1=O,398,
CCCn1c(=O)c2c(nc3cc(OC)ccn32)n(CCCCNC(=O)c2cccc(S(=O)(=O)F)c2)c1=O,158,
CCCn1c(=O)c2c(nc3cc(OC)ccn32)n(CCCNC(=O)c2ccc(S(=O)(=O)F)cc2)c1=O,,Ki [3]: 1260 nM; Ki [4]: 794 nM
CCCn1c(=O)c2c(nc3cc(OC)ccn32)n(CCCCOC(=O)c2ccc(S(=O)(=O)F)cc2)c1=O,32,
CCCn1c(=O)c2c(nc3cc(OC)ccn32)n(CCCOC(=O)c2cccc(S(=O)(=O)F)c2)c1=O,100,
CCCn1c(=O)c2c(nc3cc(OC)ccn32)n(CCCCNC(=O)c2ccc(S(=O)(=O)F)cc2)c1=O,32,
CCCn1c(=O)c2c(nc3cc(OC)ccn32)n(CCCNC(=O)c2cccc(S(=O)(=O)F)c2)c1=O,32,
